The test system of experiment [1] is Leishmania donovani. Kind of experiment: Ratio of antimicrobial activity against drug-resistant Leishmania donovani LdDR50 to antimicrobial activity against wild type Leishmania donovani AG83. In kind it is functional. Put shortly: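 Cells washed twice in PBS, MTT added for 4 h, acidified isopropanol stop for 20 min at room temperature, A570 read. Growth expressed as % of untreated WT OD; three experiments.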

In experiment [2] the test system is Leishmania donovani. Kind of experiment: Inhibition of recombinant drug-resistant Leishmania donovani LdDR50 topoisomerase 1b large subunit F270L mutant and small subunit N184S mutant-mediated relaxation of supercoiled pBluescript SK(+) DNA at up to 50 uM after 30 mins using ethidium bromide staining. Put shortly:
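Reconstituted recombinant enzyme (30 fmol) with 90 fmol supercoiled pBluescript SK(+) DNA (3:1 DNA:enzyme), 30 min at 37°C with DIM (1–50 μM for fully mutant enzyme; 10 μM for single-site mutants); 4% DMSO vehicle control. Products on 1% agarose, ethidium bromide (0.5 μg/ml) stained; supercoiled monomer band quantified.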

The subject of experiment [3] is T1, DNA topoisomerase type IB small subunit (Leishmania donovani (strain BPK282A1)), E9B7X3 [N184S].
T1 sequence (whole entry): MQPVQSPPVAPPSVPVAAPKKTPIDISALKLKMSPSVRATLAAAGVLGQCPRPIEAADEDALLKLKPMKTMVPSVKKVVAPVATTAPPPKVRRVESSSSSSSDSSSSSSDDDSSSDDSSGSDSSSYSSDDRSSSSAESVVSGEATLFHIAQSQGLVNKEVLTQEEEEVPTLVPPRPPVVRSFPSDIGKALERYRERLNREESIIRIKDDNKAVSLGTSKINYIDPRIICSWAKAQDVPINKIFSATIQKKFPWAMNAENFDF
Kind of experiment: Effect on recombinant drug-resistant Leishmania donovani LdDR50 topoisomerase 1b small subunit N184S mutant-mediated cleavage of 25-mer duplex oligonucleotide at 5 uM after 30 mins by PAGE analysis. Put shortly:
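5′-32P-labelled 25-mer duplex (10 nM) incubated with reconstituted mutant enzyme (0.2 μM, 20-fold molar excess) and DIM 5–20 μM for 30 min (Methods 37°C; legend 23°C). Stopped with SDS, trypsin-treated, resolved on 12% denaturing polyacrylamide-urea gel; cleaved 12-mer detected by autoradiography.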

Experiment [4] shares this test system. Briefly: Inhibition of recombinant drug-resistant Leishmania donovani LdDR50 topoisomerase 1b small subunit N184S mutant-mediated religation of 14-mer/25-mer suicide DNA substrate at 20 uM […] by PAGE analysis. Put shortly: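 5′-32P-labelled 14-mer annealed to 25-mer suicide substrate (5 nM) cleaved by 0.15 μM reconstituted enzyme at 23°C, ± 20 μM DIM. Complexes moved to 30°C for 2 min; religation started with 300-fold excess 11-mer acceptor for 30, 60, 120 s. Stopped with 1% SDS, trypsin-treated, 23-mer product resolved on sequencing gel.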

Calls of active or inactive are those of the source. The calls are words filed in the database; no cut-off is given here.

For the molecule `c1ccc2c(Cc3c[nH]c4ccccc34)c[nH]c2c1` [ARUNDINE], the Ratio in experiment [1] was found to be 42. Moreover, the inhibition result in experiment [2] was “inactive”. The outcome in experiment [3] was inactive. Further, in experiment [4], the inhibition result was “Active”.
